Results as given in ChEMBL document CHEMBL1122570, “Studies on 1,2,3-triazoles. 10. Synthesis and antiallergic properties of 9-oxo-1H,9H-benzothiopyrano[2,3-d]-1,2,3-triazoles and their S-oxides” (1984).

What follows are compounds tested on Rattus norvegicus (assay: Compound was evaluated for its antiallergic activity in rat passive cutaneous anaphylaxis (PCA) test by the intravenous administration.).
Assay type: functional
Method in brief: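 Male Sprague–Dawley rats (250–300 g) sensitized intradermally on shaved backs with six twofold dilutions (typically 1:4–1:128) of rat anti-ovalbumin serum in 0.9% saline. After 72 h, compound given iv to groups of six just before iv challenge with 1% ovalbumin plus pontamine sky-blue. Killed at 20 min and wheal diameters measured. Inhibition computed against vehicle controls; ED50 from log-dose regression with 95% confidence limits.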

Question: Which ED50 does the source give for `O=C1c2ccccc2S(=O)(=O)c2[nH]nnc21` here?
Answer: 6.14 mg/kg

Question: Which ED50 does the source give for `O=c1c2ccccc2[s+]([O-])c2[nH]nnc12` (stereo not given) here?
Answer: 1.23 mg/kg

Question: Which ED50 does the source give for `Cc1cc2sc3nnnc-3c(O)c2cc1C` here?
Answer: 0.43 mg/kg

Question: How did the ED50 turn out when `Cc1ccc2c(c1)C(=O)c1[nH]nnc1S2(=O)=O` was run?
Answer: 5.88 mg/kg

Question: Which ED50 does the source give for `Cc1cc2c(cc1C)S(=O)(=O)c1nn[nH]c1C2=O` here?
Answer: 0.6 mg/kg

Question: For `Cc1ccc2sc3nnnc-3c(O)c2c1C`, which ED50 is on record?
Answer: 3.18 mg/kg

Question: `Oc1c2nnnc-2sc2ccccc12` was tested. Which ED50 did it give?
Answer: 1.43 mg/kg

Question: How did the ED50 turn out when `COc1ccc2sc3nnnc-3c(O)c2c1` was run?
Answer: 1.59 mg/kg

Question: For `Cc1ccc2c(c1C)C(=O)c1[nH]nnc1S2(=O)=O`, which ED50 is on record?
Answer: > 1 mg/kg

Question: How did the ED50 turn out when `Cc1ccc2sc3nnnc-3c(O)c2c1` was run?
Answer: 11.4 mg/kg
